Experimental data of several laboratories.
Protocols differ between the studies behind these lines.
TRPM8: Transient receptor potential cation channel subfamily M member 8 (TRPM8, Homo sapiens, UniProt Q7Z2W7)
AKR1B1: Aldo-keto reductase family 1 member B1 (AKR1B1, Homo sapiens, UniProt P15121)
LATS2: Serine/threonine-protein kinase LATS2 (LATS2, Homo sapiens, UniProt Q9NRM7)
CD36: Platelet glycoprotein 4 (CD36, Homo sapiens, UniProt P16671)
SLC6A6: Sodium- and chloride-dependent taurine transporter (SLC6A6, Homo sapiens, UniProt P31641)

Structure (SMILES) | target | test | endpoint | result
CCCCCCCCCP(=O)(C(C)C)C(C)C | TRPM8 | ion current, agonist, patch clamp | EC50 | 24.8 µM
CNC(=O)C(C)(C(C)C)C(C)C | TRPM8 | calcium signal, agonist | EC50 | 56.5 µM
COc1cc(/C=N/NC(=S)N/N=C/c2ccccc2)ccc1Oc1ccnc2cc(Cl)ccc12 | AKR1B1 | enzyme activity, inhibitor, absorbance | IC50 | 17.2 µM
Cc1cc(-c2ccnc3[nH]cc(F)c23)cc(F)c1[C@@]1(O)[C@H](C)CN(C2CCS(=O)(=O)CC2)C[C@@H]1C | LATS2 | enzyme activity, inhibitor, radiometric | IC50 | 0.0055 µM
N#Cc1ccc(O[C@H]2CC[C@H](NC(=O)c3ccc(N4CCC(CN5CCN(c6cc7c(cc6F)C(=O)N(C6CCC(=O)NC6=O)C7=O)CC5)CC4)nn3)CC2)cc1Cl (some centres unmarked) | CD36 | binding, SPR | Kd | 5.9 µM
Cc1cc(-c2ccnc3[nH]cc(F)c23)cc(F)c1[C@@]1(O)[C@H](C)CN(C(=O)CN)C[C@@H]1C | LATS2 | binding, TR-FRET | Kd | 0.00049 µM
CCCCC1OC(=O)c2ccccc21 (centres unmarked) | Vimentin (VIM, Homo sapiens, UniProt P08670) | binding, SPR | Kd | 3.42 µM
CCCCC(=O)Nc1ccc(-c2ccc3ncn(CCC)c(=O)c3c2)cn1 | Phosphatidylinositol 5-phosphate 4-kinase type-2 gamma (PIP4K2C, Homo sapiens, UniProt Q8TBX8) | binding, competition with immobilised ligand | Kd | 0.00655 µM
Cc1ncsc1-c1ccc(CNC(=O)[C@@H]2C[C@@H](O)CN2C(=O)[C@@H](NC(=O)COCCOCCOCCNC(=O)C[C@@H]2N=C(c3ccc(Cl)cc3)c3c(sc(C)c3C)-n3c(C)nnc32)C(C)(C)C)cc1 | CD36 | binding, SPR | Kd | 9.6 µM
COc1cc(/C=N/NC(=S)NN=Cc2sccc2C)ccc1Oc1ccnc2cc(Cl)ccc12 | AKR1B1 | enzyme activity, inhibitor, absorbance | IC50 | 15.9 µM
NCCCC(=O)O | SLC6A6 | binding, MST | Kd | 26 µM
CCOc1cccc(C2CC(=O)Nc3c2c(C)nn3-c2ccc3nncn3n2)c1 (centres unmarked) | DNA damage-binding protein 1 (DDB1, Homo sapiens, UniProt Q16531) | binding, SPR | Kd | 10 µM
COc1cc(/C=N/NC(=S)N/N=C\c2ccc(CCl)cc2)ccc1Oc1ccnc2cc(Cl)ccc12 | AKR1B1 | enzyme activity, inhibitor, absorbance | IC50 | 20.4 µM
N=C(N)NCC(=O)O | SLC6A6 | binding, MST | Kd | 35.8 µM
O=C1NC(c2cccc([N+](=O)[O-])c2)=CCN1c1ccccc1O | TRPM8 | ion current, agonist, patch clamp | EC50 | 0.412 µM
COc1cc(/C=N/NC(=S)NN=Cc2ccc(CO)o2)ccc1Oc1ccnc2cc(Cl)ccc12 | AKR1B1 | enzyme activity, inhibitor, absorbance | IC50 | 21.3 µM
OC1(c2ccc(-c3ccnc4[nH]cc(F)c34)cc2)CCNCC1 | LATS2 | enzyme activity, inhibitor, radiometric | IC50 | 0.0057 µM
